Experimental data from publication PMC8083113 (Journal of medicinal chemistry, 2021).
Read-outs that look alike come from different tables or passages of the source. Values belong to the molecule of their own block, whether it stands above or below them.

Experiments:
[1] = Table S4; cited from earlier work
STAT3 [2] = biological target: T1, STAT3 (Homo sapiens, UniProt P40763); assay: Western blot of STAT3 in BxPC-3; type: cell-based; conditions: for effect on STAT3 expression: BxPC-3, 16 h, XD2–162 up to 5 μM, 1–6 at 0.5 μM
T1 sequence (P40763 whole entry): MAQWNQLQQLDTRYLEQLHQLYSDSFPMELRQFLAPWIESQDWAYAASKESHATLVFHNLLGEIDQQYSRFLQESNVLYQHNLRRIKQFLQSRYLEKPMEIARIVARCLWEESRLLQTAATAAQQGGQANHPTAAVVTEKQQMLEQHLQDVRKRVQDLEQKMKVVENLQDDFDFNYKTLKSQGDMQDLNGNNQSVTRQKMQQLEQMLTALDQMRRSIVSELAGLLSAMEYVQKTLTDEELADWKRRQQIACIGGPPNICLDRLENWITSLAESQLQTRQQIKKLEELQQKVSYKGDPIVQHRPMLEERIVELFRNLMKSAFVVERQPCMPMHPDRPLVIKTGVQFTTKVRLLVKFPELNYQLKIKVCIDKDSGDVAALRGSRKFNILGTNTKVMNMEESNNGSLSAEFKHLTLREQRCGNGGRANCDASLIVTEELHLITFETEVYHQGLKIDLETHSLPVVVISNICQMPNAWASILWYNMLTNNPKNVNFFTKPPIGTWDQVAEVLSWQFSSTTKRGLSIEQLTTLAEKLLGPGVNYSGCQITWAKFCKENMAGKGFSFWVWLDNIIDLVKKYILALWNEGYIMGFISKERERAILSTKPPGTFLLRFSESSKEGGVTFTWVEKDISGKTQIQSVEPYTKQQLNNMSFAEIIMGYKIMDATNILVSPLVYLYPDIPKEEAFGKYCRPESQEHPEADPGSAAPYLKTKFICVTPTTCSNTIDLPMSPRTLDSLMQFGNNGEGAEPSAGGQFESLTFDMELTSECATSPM
In short: (§1)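 BxPC-3 cells (500 × 10^3/well) are treated with the test compound (concentrations up to 5 μM) for 16 h. They are lysed at 4 °C by sonication in Tris/NaCl/Triton X-100/SDS buffer, pH 7.4, with protease and phosphatase inhibitors. Protein is measured by BCA, run on 10 or 12% gels and transferred to PVDF. Blots are probed overnight at 4 °C for STAT3/pSTAT3 (1:1000) and GAPDH (1:4000), imaged by near-infrared fluorescence, and quantified by densitometry.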

BxPC-3 [3] = assay: MTT cytotoxicity assay in BxPC-3; type: cell-based
In short: (§2)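 Cells (3000–6000/well) are seeded and left overnight, then exposed to the test compound or DMSO vehicle for 3 days. MTT (3 mg/ml) is added for 3 h at 37 °C, and the formazan is dissolved in DMSO and read at 570 nm. IC50 comes from dose-response curves from three independent experiments, reported as mean ± SD.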

GSPT1 = GSPT1 (Homo sapiens, UniProt P15170); assay: Western blot of GSPT1 in BxPC-3; type: cell-based
Sequence of GSPT1 (Q96SW2 whole entry partner): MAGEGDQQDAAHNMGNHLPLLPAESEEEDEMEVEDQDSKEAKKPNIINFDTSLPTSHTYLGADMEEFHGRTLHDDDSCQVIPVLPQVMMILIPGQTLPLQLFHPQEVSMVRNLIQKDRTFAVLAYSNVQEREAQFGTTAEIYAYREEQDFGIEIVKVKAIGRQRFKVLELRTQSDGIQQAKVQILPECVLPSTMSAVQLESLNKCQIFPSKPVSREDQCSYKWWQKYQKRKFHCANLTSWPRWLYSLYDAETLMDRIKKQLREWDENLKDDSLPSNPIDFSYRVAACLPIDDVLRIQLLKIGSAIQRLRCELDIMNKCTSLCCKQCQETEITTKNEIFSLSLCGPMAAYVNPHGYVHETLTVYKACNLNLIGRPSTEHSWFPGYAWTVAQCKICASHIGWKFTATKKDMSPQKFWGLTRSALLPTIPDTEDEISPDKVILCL
Sequence of GSPT1 (Q16531 whole entry partner): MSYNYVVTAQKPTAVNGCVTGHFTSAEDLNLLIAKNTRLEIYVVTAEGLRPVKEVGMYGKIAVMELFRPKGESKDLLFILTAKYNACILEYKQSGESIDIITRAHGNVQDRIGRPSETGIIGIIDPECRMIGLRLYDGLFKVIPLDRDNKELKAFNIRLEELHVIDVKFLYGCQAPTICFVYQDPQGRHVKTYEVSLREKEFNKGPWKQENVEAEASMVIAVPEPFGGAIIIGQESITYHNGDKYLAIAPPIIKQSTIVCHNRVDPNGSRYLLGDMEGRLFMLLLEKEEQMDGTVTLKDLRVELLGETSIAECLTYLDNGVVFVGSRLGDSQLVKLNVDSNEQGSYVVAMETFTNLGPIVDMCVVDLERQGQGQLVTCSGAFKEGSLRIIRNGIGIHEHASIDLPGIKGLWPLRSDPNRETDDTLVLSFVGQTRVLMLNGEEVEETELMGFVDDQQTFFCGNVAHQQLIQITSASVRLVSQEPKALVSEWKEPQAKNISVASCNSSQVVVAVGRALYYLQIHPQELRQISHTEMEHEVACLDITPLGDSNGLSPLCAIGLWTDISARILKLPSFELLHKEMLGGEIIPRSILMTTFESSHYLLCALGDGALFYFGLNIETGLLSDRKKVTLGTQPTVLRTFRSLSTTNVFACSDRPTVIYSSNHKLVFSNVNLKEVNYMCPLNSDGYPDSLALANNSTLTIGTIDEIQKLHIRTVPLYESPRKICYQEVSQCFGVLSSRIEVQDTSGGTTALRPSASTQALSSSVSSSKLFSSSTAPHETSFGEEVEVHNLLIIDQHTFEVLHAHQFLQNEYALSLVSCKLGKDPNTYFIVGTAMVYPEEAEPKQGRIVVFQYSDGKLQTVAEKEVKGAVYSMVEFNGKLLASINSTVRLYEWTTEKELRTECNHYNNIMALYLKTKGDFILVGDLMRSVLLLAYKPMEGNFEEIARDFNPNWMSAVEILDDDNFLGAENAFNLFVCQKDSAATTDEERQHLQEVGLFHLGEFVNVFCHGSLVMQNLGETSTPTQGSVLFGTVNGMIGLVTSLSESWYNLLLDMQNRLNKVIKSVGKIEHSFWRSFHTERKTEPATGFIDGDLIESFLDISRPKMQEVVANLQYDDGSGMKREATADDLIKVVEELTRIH
Sequence of GSPT1 (P15170 whole entry): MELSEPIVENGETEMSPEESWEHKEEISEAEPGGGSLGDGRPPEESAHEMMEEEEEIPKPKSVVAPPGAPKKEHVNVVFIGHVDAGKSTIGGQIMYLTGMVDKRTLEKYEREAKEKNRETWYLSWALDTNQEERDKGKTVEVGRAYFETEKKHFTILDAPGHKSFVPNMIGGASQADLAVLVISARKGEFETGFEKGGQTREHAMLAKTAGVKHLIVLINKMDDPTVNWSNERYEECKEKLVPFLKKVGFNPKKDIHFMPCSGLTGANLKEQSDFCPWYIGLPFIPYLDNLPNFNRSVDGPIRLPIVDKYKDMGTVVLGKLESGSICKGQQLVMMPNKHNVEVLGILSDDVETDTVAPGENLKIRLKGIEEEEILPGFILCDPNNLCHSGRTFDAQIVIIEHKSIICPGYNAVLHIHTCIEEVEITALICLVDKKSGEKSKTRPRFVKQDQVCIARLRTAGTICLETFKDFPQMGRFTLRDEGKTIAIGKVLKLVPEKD
In short: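 BxPC-3 cells (500 × 10^3/well) are exposed to the test compound for 16 h and lysed by sonication at 4 °C in Tris/NaCl/Triton/SDS buffer, pH 7.4, with protease and phosphatase inhibitors. After BCA quantitation, SDS-PAGE and PVDF transfer, membranes are probed overnight at 4 °C with anti-GSPT (1:1000) and GAPDH (1:4000). Detection uses near-infrared secondaries, with densitometric quantification.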

ZFP91 = ZFP91 (Homo sapiens, UniProt Q96JP5+Q96SW2); assay: Western blot of ZFP91 in BxPC-3; type: cell-based
Sequence of ZFP91 (Q96JP5 whole entry): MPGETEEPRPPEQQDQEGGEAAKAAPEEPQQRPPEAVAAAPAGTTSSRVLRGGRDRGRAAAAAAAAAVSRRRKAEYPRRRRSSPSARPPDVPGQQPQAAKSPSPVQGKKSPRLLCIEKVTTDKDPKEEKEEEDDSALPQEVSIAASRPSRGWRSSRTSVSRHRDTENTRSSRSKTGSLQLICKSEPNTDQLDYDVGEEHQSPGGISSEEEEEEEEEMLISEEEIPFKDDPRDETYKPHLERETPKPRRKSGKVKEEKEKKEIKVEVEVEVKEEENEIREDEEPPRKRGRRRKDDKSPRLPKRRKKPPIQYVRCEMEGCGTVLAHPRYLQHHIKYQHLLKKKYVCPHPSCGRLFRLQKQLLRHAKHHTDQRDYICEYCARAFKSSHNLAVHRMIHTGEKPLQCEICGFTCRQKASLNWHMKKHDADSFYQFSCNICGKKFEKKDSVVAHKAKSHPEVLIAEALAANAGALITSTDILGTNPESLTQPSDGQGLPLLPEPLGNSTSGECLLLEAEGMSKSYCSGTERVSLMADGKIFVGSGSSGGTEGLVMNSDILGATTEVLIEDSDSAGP
Sequence of ZFP91 (Q96SW2 whole entry): as the sequence (Q96SW2 whole entry partner) above
Sequence of ZFP91 (Q16531 whole entry partner): as the sequence (Q16531 whole entry partner) above

pSTAT3 = assay: Western blot of pSTAT3 in BxPC-3; type: cell-based; conditions: BxPC-3, 16 h treatment
In short: as §1

BxPC-3 [4] = assay: Colony formation assay in BxPC-3; type: cell-based; conditions: BxPC-3, 7–10 days
STAT3 [5] = biological target: T1, STAT3; assay: Western blot of STAT3 in OVCAR-3; type: cell-based; conditions: OVCAR-3, negative control incapable of binding CRBN
In short: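 OVCAR-3 cells are seeded at 500 × 10^3/well and treated with the test compound at several concentrations and times (read-out at 12 h). Lysis is by sonication at 4 °C in Tris/NaCl/Triton X-100/SDS buffer, pH 7.4, with protease and phosphatase inhibitors. After BCA quantitation, SDS-PAGE and PVDF transfer, blots are probed for STAT3 (1:1000) and GAPDH (1:4000) and imaged by near-infrared fluorescence.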

MTT assay = type: cell-based; conditions: Table S4
STAT3 [6] = biological target: T1, STAT3; conditions: leukemia and lymphoma cell lines; cited from earlier work
tumor = conditions: within two weeks; cited from earlier work
MIA PaCa-2 = assay: MTT cytotoxicity assay in MIA PaCa-2; type: cell-based; conditions: read-out: IC50 (μM) MIA PaCa-2, 3 days, mean ± SD
In short: as §2

[7] = Homo sapiens, BXPC-3, 72 h, read-out: IC50 (μM) BxPC-3, MTT assay, 3 days, mean ± SD
[8] = read-out: IC50 (μM) BxPC-3, MTT assay, 3 days, mean ± SD

effect on STAT3 expression (STAT3 [2]): did not have any effect
Molecule: O=C(NCCN1CCCCC1)c1cc2c(o1)C(=O)c1ccccc1C2=O [1–6, reference compound]
greater cytotoxicity than napabucasin [1]: > 10 fold

Molecule: O=C1CCC(N2C(=O)c3cccc(NCCCC4CCN(CCNC(=O)c5cc6c(o5)C(=O)c5ccccc5C6=O)CC4)c3C2=O)C(=O)N1 (stereo not shown) [3–6c, N-(2-(4-(3-((2-(2,6-dioxopiperidin-3-yl)-1,3-dioxoisoindolin-4-yl)amino)propyl)piperidin-1-yl)ethyl)-4,9-dioxo-4,9-dihydronaphtho[2,3-b]furan-2-carboxamide]
IC50 (BxPC-3 [3]; [7]): < 1 µM

concentration at which a decrease in STAT3 protein expression was observed (STAT3 [2]; BxPC-3, 16 h treatment): 5 µM
GSPT1 protein level (GSPT1): did not degrade
ZFP91 expression at the earlier time point (ZFP91; BxPC-3, 4 h): no effect
Molecule: O=C1CCC(N2C(=O)c3cccc(NCCCCCC4CCN(CCNC(=O)c5cc6c(o5)C(=O)c5ccccc5C6=O)CC4)c3C2=O)C(=O)N1 (stereo not shown) [3–6d, N-(2-(4-(5-((2-(2,6-dioxopiperidin-3-yl)-1,3-dioxoisoindolin-4-yl)amino)pentyl)piperidin-1-yl)ethyl)-4,9-dioxo-4,9-dihydronaphtho[2,3-b]furan-2-carboxamide]
IC50 (BxPC-3 [3]; [7]): < 1 µM
concentration at which a decrease in pSTAT3 level was achieved (pSTAT3): 1 μM
inhibition of colony formation (BxPC-3 [4]): greater inhibitory activity than napabucasin

Molecule: O=C1CCC(N2C(=O)c3cccc(OCCCCNC(=O)c4cc5c(o4)C(=O)c4ccccc4C5=O)c3C2=O)C(=O)N1 (stereo not shown) [5–5a, N-(4-((2-(2,6-dioxopiperidin-3-yl)-1,3-dioxoisoindolin-4-yl)oxy)butyl)-4,9-dioxo-4,9-dihydronaphtho[2,3-b]furan-2-carboxamide]
fold more potent than 5–5b (BxPC-3 [3]; cytotoxicity IC50): ~2 fold

activity on STAT3 expression compared with XD97 (STAT3 [5]): comparable activity to XD97
Molecule: O=C(NCCOCCOCCNc1cccc2c1C(=O)N(C1CCCNC1=O)C2=O)c1cc2c(o1)C(=O)c1ccccc1C2=O (stereo not shown) [10–5, N-(2-(2-(2-((1,3-dioxo-2-(2-oxopiperidin-3-yl)isoindolin-4-yl)amino)ethoxy)ethoxy)ethyl)-4,9-dioxo-4,9-dihydronaphtho[2,3-b]furan-2-carboxamide]

effect on STAT3 expression (STAT3 [2]): did not have any effect
Molecule: CN1C(=O)CCC(N2C(=O)c3cccc(NCCCCCC4CCN(CCNC(=O)c5cc6c(o5)C(=O)c5ccccc5C6=O)CC4)c3C2=O)C1=O (stereo not shown) [11–7, N-(2-(4-(5-((2-(1-methyl-2,6-dioxopiperidin-3-yl)-1,3-dioxoisoindolin-4-yl)amino)pentyl)piperidin-1-yl)ethyl)-4,9-dioxo-4,9-dihydronaphtho[2,3-b]furan-2-carboxamide]
concentration at which a decrease in pSTAT3 level was achieved (pSTAT3): 5 μM

GSPT1 protein level (GSPT1): not affected
ZFP91 protein level (ZFP91; BxPC-3, 16 h, up to 3 μM): no effect
Molecule: CC(=O)c1cc2c(o1)C(=O)c1ccccc1C2=O [NP, 2-acetylbenzo[f][1]benzofuran-4,9-dione, reference compound]

Molecule: Nc1cccc2c1C(=O)N(C1CCC(=O)NC1=O)C2=O (stereo not shown) [Pomalidomide]
no cytotoxicity in the MTT assay up to (MTT assay): > 30 µM

Molecule: NC(=O)CC[C@H](NC(=O)[C@@H]1CC[C@@H]2CCN(C(=O)CCCCCC#Cc3cccc4c3CN(C3CCC(=O)NC3=O)C4=O)C[C@H](NC(=O)c3cc4cc(C(F)(F)P(=O)(O)O)ccc4[nH]3)C(=O)N21)C(=O)NC(c1ccccc1)c1ccccc1 (stereo partly shown) [SD-36]
DC50 values for STAT3 degradation (in words) (STAT3 [6]): nanomolar
tumor response (tumor): complete tumor regression

Molecule: N-(2-(2-(2-((2-(2,6-dioxopiperidin-3-yl)-1,3-dioxoisoindolin-5-yl)amino)ethoxy)ethoxy)ethyl)-4,9-dioxo-4,9-dihydronaphtho[2,3-b]furan-2-carboxamide [6–6c]
IC50 (BxPC-3 [3]; [8]): 23.8 ± 3.9 µM
IC50 (MIA PaCa-2): 10.5 ± 3 µM

Molecule: N-(5-(2-(2,6-dioxopiperidin-3-yl)-1-oxoisoindolin-4-yl)pentyl)-4,9-dioxo-4,9-dihydronaphtho[2,3-b]furan-2-carboxamide [8–1]
IC50 (BxPC-3 [3]; [8]): 13.8 ± 7.7 µM
IC50 (MIA PaCa-2): 6.4 ± 3.4 µM
